Read-outs that look alike come from different tables or passages of the source.

A word on the Ki: it is the dissociation constant of the complex between target and ligand, obtained from inhibition or displacement. Read a low Ki as higher affinity.

Series [1] deals with PSMA (Homo sapiens, UniProt Q04609). The series is described as follows: NAALADase assay. The series is classed as biochemical.
Series [2] is described as follows: Electronic / fluorescence properties. The series is classed as physicochemical. Summed up: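 Test compound (Re tricarbonyl complex) dissolved in ethylene glycol, measured under air or after argon purging. […] Lifetime was measured by a frequency-domain method with 370 nm LED excitation and 540–600 nm bandpass collection. Quantum yield was obtained by the optically dilute method against aerated aqueous [Ru(bpy)3]Cl2 (φ = 0.028, excitation 455 nm).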

The subject of series [3] is PSMA+ PC3 PIP cells. The series is described as follows: In vitro fluorescence microscopy in PC3 PIP and PC3 flu cells. Format: cell-based, human. The conditions noted are these: excitation 494 nm, emission 628 nm. Summed up:
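PC3 PIP and PC3 flu cells (10000 per well) were attached overnight at 37 °C in 5% CO2. […] Wells were washed with warm medium for 30 s, mounted, dried 20 min, held overnight at 4 °C, then imaged.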

[4] abbreviates: LNCaP cell extracts, Cheng–Prusoff conversion.

Chain of PSMA (Q04609 whole entry): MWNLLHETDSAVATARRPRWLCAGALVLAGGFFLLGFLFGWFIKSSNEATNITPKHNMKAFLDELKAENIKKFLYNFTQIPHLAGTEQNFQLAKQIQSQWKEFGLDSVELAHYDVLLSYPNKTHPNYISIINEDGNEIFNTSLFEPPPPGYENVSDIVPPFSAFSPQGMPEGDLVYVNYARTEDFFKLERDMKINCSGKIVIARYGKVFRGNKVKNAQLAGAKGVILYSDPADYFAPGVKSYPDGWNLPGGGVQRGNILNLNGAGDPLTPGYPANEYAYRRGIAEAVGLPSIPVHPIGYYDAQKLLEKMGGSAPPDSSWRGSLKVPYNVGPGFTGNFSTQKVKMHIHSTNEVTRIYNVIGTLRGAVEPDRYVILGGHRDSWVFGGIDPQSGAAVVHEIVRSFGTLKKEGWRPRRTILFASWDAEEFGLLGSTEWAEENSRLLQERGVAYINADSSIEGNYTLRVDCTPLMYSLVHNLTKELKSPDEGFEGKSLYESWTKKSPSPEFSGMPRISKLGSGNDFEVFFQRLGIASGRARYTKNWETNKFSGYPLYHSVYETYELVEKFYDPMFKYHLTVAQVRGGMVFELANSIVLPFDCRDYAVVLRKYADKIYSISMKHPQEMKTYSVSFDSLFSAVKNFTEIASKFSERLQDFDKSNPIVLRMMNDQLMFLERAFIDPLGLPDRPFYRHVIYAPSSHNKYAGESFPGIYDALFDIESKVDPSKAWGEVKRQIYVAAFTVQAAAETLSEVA

Regarding `O=C(O)CCC(NC(=O)NC(CCCCNC(=O)CCCCCCC(=O)NC(CCCCN(Cc1ccccn1)Cc1ccccn1)C(=O)O)C(=O)O)C(=O)O` (centres unmarked) [Compound L1, 2-[3-(5-{7-[5-(Bis-pyridin-2-ylmethyl-amino)-1-carboxy-pentylcarbamoyl]-heptanoylamino}-1-carboxy-pentyl)-ureido]-pentanedioic Acid], the Ki in series [1] was found to be 15.2 nM.
`O=C(O)CCC(NC(=O)NC(CCCCNC(=O)CCCCCCC(=O)NC(CCCCN(Cc1ccc2ccccc2n1)Cc1ccc2ccccc2n1)C(=O)O)C(=O)O)C(=O)O` (centres unmarked) [Compound L2, 2-[3-(5-{7-[5-(Bis-quinolin-2-ylmethyl-amino)-1-carboxy-pentylcarbamoyl]-heptanoylamino}-1-carboxy-pentyl)-ureido]-pentanedioic acid] had a Ki in series [1] (setting [4]) of 0.17 nM.
For the molecule `O=C(O)CCC(NC(=O)NC(CCCCNC(=O)CCCCCCCN(Cc1ccccn1)Cc1ccccn1)C(=O)O)C(=O)O` (centres unmarked) [Compound L5, 2-(3-{5-[8-(Bis-pyridin-2-ylmethyl-amino)-octanoylamino]-1-carboxy-pentyl}-ureido)-pentanedioic Acid], the “PSMA inhibitory activity (in words)” value in series [1] is on record as “low nanomolar”.
Consider `O=C(O)CCC(NC(=O)NC(CCCCNC(=O)CCCCCCC(=O)NC(CCCCN(Cc1ccccn1)Cc1ccccn1)C(=O)O)C(=O)O)C(=O)O.[Br-].[C-]#[O+].[C-]#[O+].[C-]#[O+].[Re+]` (stereo not drawn) [ReL1, Tricarbonyl (2-[3-(5-{7-[5-(bis-pyridin-2-ylmethyl-amino)-1-carboxy-pentylcarbamoyl]-heptanoylamino}-1-carboxy-pentyl)-ureido]-pentanedioic acid) rhenium bromide], for which the affinity in series [1] (setting [4]), expressed as Ki, was 10.8 nM.
As to `O=C(O)CCC(NC(=O)NC(CCCCNC(=O)CCCCCCC(=O)NC(CCCCN(Cc1ccc2ccccc2n1)Cc1ccc2ccccc2n1)C(=O)O)C(=O)O)C(=O)O.[Br-].[C-]#[O+].[C-]#[O+].[C-]#[O+].[Re+]` (stereo not drawn) [ReL2, Tricarbonyl(2-[3-(5-{7-[5-(bis-quinolin-2-ylmethyl-amino)-1-carboxy-pentylcarbamoyl]-heptanoylamino}-1-carboxy-pentyl)-ureido]-pentanedioic acid) rhenium bromide], the extinction coefficient in series [2] (at 321 nm) was determined as 17200 M⁻¹. In series [2] (electronic spectrum), this molecule displayed an absorbance maximum of 321 nm. The molecule also showed a fluorescence quantum yield in series [2] (ethylene glycol under argon) of 0.018. In series [2] (excitation at 321 nm), the fluorescence emission is given as 550 nm. Moreover, the fluorescence lifetime in series [2] (λem = 550 nm, ethylene glycol under argon) stood at 11.8 μs. Moreover, in series [3], the “fluorescent signal in live cells (internalization)” value was “weak but observable fluorescent signal”. In series [1] (setting [4]), this molecule had an inhibition constant (Ki) of 0.5 nM. In series [1] (relative to ReL1), the “PSMA inhibitory activity, fold higher than ReL1” value is given as 20 fold.
As to `O=C(O)CCC(NC(=O)NC(CCCCNC(=O)CCCCCCC(=O)NCCCCC(C(=O)O)N(Cc1ccccn1)Cc1ccccn1)C(=O)O)C(=O)O.[Br-].[C-]#[O+].[C-]#[O+].[C-]#[O+].[Re+]` (stereo not drawn) [ReL3, Tricarbonyl(2-[3-(5-{7-[5-(bis-pyridin-2-ylmethyl-amino)-5-carboxy-pentylcarbamoyl]-heptanoylamino}-1-carboxy-pentyl)-ureido]-pentanedioic acid)rehenium bromide], the affinity in series [1] (setting [4]), expressed as Ki, was 10.3 nM. In other words, the double-digit nanomolar range.
In turn, `O=C(O)CCC(NC(=O)NC(CCCCNC(=O)CCCCCCCN(Cc1ccccn1)Cc1ccccn1)C(=O)O)C(=O)O.[Br-].[C-]#[O+].[C-]#[O+].[C-]#[O+].[Re+]` (stereo not drawn) [ReL5, Tricarbonyl(2-(3-{5-[8-(bis-pyridin-2-ylmethyl-amino)-octanoylamino]-1-carboxy-pentyl}-ureido)-pentanedioic acid)rhenium bromide] returned a Ki in series [1] (setting [4]) of 0.91 nM.
As to `O=C(O)CCC(NC(=O)NC(CCCCN(Cc1ccccn1)Cc1ccccn1)C(=O)O)C(=O)O.[Br-].[C-]#[O+].[C-]#[O+].[C-]#[O+].[Re+]` (stereo not drawn) [ReL6, Tricarbonyl(2-{3-[5-(bis-pyridin-2-ylmethyl-amino)-1-carboxy-pentyl]-ureido}-pentanedioic acid)rhenium bromide], in series [1], the “PSMA inhibitory activity (in words)” value is reported as “very low PSMA inhibitory activity, the lowest in the entire series”. In series [1] (setting [4]), this molecule showed a Ki of 200 nM.
`O=C(O)CCC(NC(=O)NC(CCCCNC(=O)CCCCCCC(=O)NCCCCCCN(Cc1ccccn1)Cc1ccccn1)C(=O)O)C(=O)O.[Br-].[C-]#[O+].[C-]#[O+].[C-]#[O+].[Re+]` (stereo not drawn) [ReL7, Tricarbonyl(2-[3-(5-{7-[6-(Bis-pyridin-2-ylmethyl-amino)-hexylcarbamoyl]-heptanoylamino}-1-carboxy-pentyl)-ureido]-pentanedioic acid)rhenium bromide]: the Ki in series [1] (setting [4]) turned out to be 2.06 nM.

The values above are taken from PMC3336105 (Journal of Medicinal Chemistry, 2008).
